Measured values published in ChEMBL document CHEMBL1147605, “Syntheses and biological evaluation of new fluoroquinolone antibacterials containing chiral oxiimino pyrrolidine” (Bioorg Med Chem Lett, 2004).
≈ marks a conversion by molar mass, not a printed value.

Columns and labels:
[1] = Plasma concentration for the compound was determined in rats at 50 mg/kg dose; assay type: ADME, organism-based; parameters: dose 50 mg/kg; conditions: rat
Summary of the method: (§1)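 Pharmacokinetics were measured in SD rats given 50mg/kg, reporting Cmax, Tmax, T1/2 and AUC.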

Escherichia coli [2] = assay: In vitro antibacterial activity against the Escherichia coli DC 2; assay type: functional
[3] = test system: Staphylococcus epidermidis; assay: In vitro antibacterial activity against the Ofloxacin Resistant Staphylococcus epidermidis 291; assay type: functional
Summary of the method: (§2)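 MICs by agar dilution following National Committee for Clinical Laboratory Standards recommendations; all strains obtained from Hoechst.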

V79-4 = assay: Cytotoxicity was determined for the compound in V79-4 cell line; assay type: functional, cell-based; conditions: Cricetulus griseus
Staphylococcus aureus [4] = assay: In vitro antibacterial activity against the Methicillin-Resistant Staphylococcus aureus (MRSA) 690 E; assay type: functional; summary of the method: as §2
Pseudomonas aeruginosa [5] = assay: In vitro antibacterial activity against the Pseudomonas aeruginosa 1592E; assay type: functional
[6] = test system: Staphylococcus epidermidis; assay: In vitro antibacterial activity against the Ofloxacin Resistant Staphylococcus epidermidis 319; assay type: functional; summary of the method: as §2
Staphylococcus aureus [7] = assay: In vitro antibacterial activity against the Methicillin-Resistant Staphylococcus aureus (MRSA) 692 E; assay type: functional; summary of the method: as §2
Staphylococcus aureus [8] = assay: In vitro antibacterial activity against the Ofloxacin Resistant Staphylococcus aureus 293; assay type: functional; summary of the method: as §2
[9] = Half-life period for the compound was determined in rats at 50 mg/kg dose; assay type: ADME, organism-based; parameters: dose 50 mg/kg; conditions: rat, in vivo
HepG2 = assay: Cytotoxicity was determined for the compound in HepG2 cell line; assay type: functional, cell-based; conditions: Homo sapiens
Streptococcus pyogenes [10] = assay: In vitro antibacterial activity against the Streptococcus pyogenes 77A; assay type: functional
Staphylococcus aureus [11] = assay: In vitro antibacterial activity against the Staphylococcus aureus SG511; assay type: functional
Staphylococcus aureus [12] = assay: In vitro antibacterial activity against the Ofloxacin Resistant Staphylococcus aureus 303; assay type: functional; summary of the method: as §2
Pseudomonas aeruginosa [13] = assay: In vitro antibacterial activity against the Pseudomonas aeruginosa 1771M; assay type: functional
[14] = Maximum plasma concentration reached by compound was determined in rats at 50 mg/kg dose; assay type: ADME, organism-based; parameters: dose 50 mg/kg; conditions: rat; summary of the method: as §1
Staphylococcus aureus [15] = assay: In vitro antibacterial activity against the Methicillin-Resistant Staphylococcus aureus (MRSA) 705 E; assay type: functional; summary of the method: as §2
Salmonella typhimurium = assay: In vitro antibacterial activity against the Salmonella Typhimurium; assay type: functional, Salmonella enterica subsp. enterica serovar Typhimurium; conditions: Salmonella enterica
Enterococcus sp. = assay: In vitro antibacterial activity against the Ofloxacin Resistant Enterococcus knothe 101; assay type: functional; summary of the method: as §2
Staphylococcus aureus [16] = assay: In vitro antibacterial activity against the Methicillin-Resistant Staphylococcus aureus (MRSA) 701 E; assay type: functional; summary of the method: as §2
[17] = Time for maximum plasma concentration reached by compound was determined in rats at 50 mg/kg dose; assay type: ADME, organism-based; parameters: dose 50 mg/kg; conditions: rat; summary of the method: as §1
Staphylococcus aureus [18] = assay: In vitro antibacterial activity against the Ofloxacin Resistant Staphylococcus aureus 179; assay type: functional; summary of the method: as §2
Streptococcus pyogenes [19] = assay: In vitro antibacterial activity against the Streptococcus pyogenes 308A; assay type: functional
Enterobacter cloacae = assay: In vitro antibacterial activity against the Enterobacter cloacae 1321 E; assay type: functional
Staphylococcus aureus [20] = assay: In vitro antibacterial activity against the Methicillin-Resistant Staphylococcus aureus (MRSA) 707 E; assay type: functional; summary of the method: as §2
Klebsiella = assay: In vitro antibacterial activity against the Ofloxacin Resistant Klebsiella species 30-92; assay type: functional; summary of the method: as §2
Staphylococcus aureus [21] = assay: In vitro antibacterial activity against the Staphylococcus aureus 285; assay type: functional
Pseudomonas aeruginosa [22] = assay: In vitro antibacterial activity against the Ofloxacin Resistant Pseudomonas aeruginosa 279II; assay type: functional; summary of the method: as §2
Staphylococcus aureus [23] = assay: In vitro antibacterial activity against the Methicillin-Resistant Staphylococcus aureus (MRSA) 697 E; assay type: functional; summary of the method: as §2
Escherichia coli [24] = assay: In vitro antibacterial activity against the Escherichia coli 078; assay type: functional

Structure (SMILES)	MIC (Escherichia coli [2]) [µg/mL]	MIC [3] [µg/mL]	MIC (Staphylococcus aureus [4]) [µg/mL]	MIC (Pseudomonas aeruginosa [5]) [µg/mL]	MIC [6] [µg/mL]	MIC (Staphylococcus aureus [7]) [µg/mL]	MIC (Staphylococcus aureus [8]) [µg/mL]	MIC (Streptococcus pyogenes [10]) [µg/mL]	MIC (Staphylococcus aureus [11]) [µg/mL]	MIC (Staphylococcus aureus [12]) [µg/mL]	MIC (Pseudomonas aeruginosa [13]) [µg/mL]	MIC (Staphylococcus aureus [15]) [µg/mL]	MIC (Salmonella typhimurium) [µg/mL]	MIC (Enterococcus sp.) [µg/mL]	MIC (Staphylococcus aureus [16]) [µg/mL]	MIC (Staphylococcus aureus [18]) [µg/mL]	MIC (Streptococcus pyogenes [19]) [µg/mL]	MIC (Enterobacter cloacae) [µg/mL]	MIC (Staphylococcus aureus [21]) [µg/mL]	MIC (Escherichia coli [24]) [µg/mL]	other results
CO/N=C1\CN(c2nc3c(cc2F)c(=O)c(C(=O)O)cn3C2CC2)C[C@]1(C)CN.Cl	0.049	0.195	< 0.002	1.56	0.391	< 0.002	0.098	0.013	0.004	0.098	0.781	0.004	0.013	0.098	< 0.002	0.098	0.098	0.007	0.007	0.025	AUC [1]: 90800 ng·h/mL; IC50 (V79-4): 5.49 µg/mL; half-life [9]: 4.5 h; IC50 (HepG2): 37.3 µg/mL; Cmax [14]: 9060 ng/mL; Tmax [17]: 2 h; MIC (Staphylococcus aureus [20]): < 0.002 µg/mL; MIC (Klebsiella): 1.56 µg/mL; MIC (Pseudomonas aeruginosa [22]): 6.25 µg/mL; MIC (Staphylococcus aureus [23]): < 0.002 µg/mL
CO/N=C1\CN(c2cc3c(cc2F)c(=O)c(C(=O)O)cn3C2CC2)CC1(C)CN.Cl (stereo not drawn)	0.025			0.781				0.013	0.007		0.391		0.013				0.098	0.013	0.013	0.013	
CC1(CN)CN(c2nc3c(cc2F)c(=O)c(C(=O)O)cn3C2CC2)C/C1=N/OCc1ccccc1.Cl (stereo not drawn)	0.098			6.25				0.025	< 0.002		1.56		0.098				0.195	0.049	< 0.002	0.049	
N[C@@H]1[C@H]2CN(c3nc4c(cc3F)c(=O)c(C(=O)O)cn4-c3ccc(F)cc3F)C[C@@H]12 [TROVAFLOXACIN]																					IC50 (V79-4): 3.77 µg/mL (≈ 9.05 µM); IC50 (HepG2): 11.2 µg/mL (≈ 26.8 µM)
CO/N=C1\CN(c2c(F)c(N)c3c(=O)c(C(=O)O)cn(C4CC4)c3c2F)C[C@@]1(C)CN.Cl	0.013	0.391	0.004	0.391	0.781	0.004	0.195	0.013	< 0.002	0.195	0.195	0.007	< 0.002	0.195	0.007	0.195	0.049	< 0.002	0.004	0.004	MIC (Klebsiella): 1.56 µg/mL; MIC (Pseudomonas aeruginosa [22]): 3.12 µg/mL; MIC (Staphylococcus aureus [23]): 0.004 µg/mL
CO/N=C1\CN(c2c(F)c(N)c3c(=O)c(C(=O)O)cn(C4CC4)c3c2F)C[C@]1(C)CN.Cl	< 0.002	0.049	< 0.002	0.391	0.025	< 0.002	0.013	< 0.002	< 0.002	0.013	0.195	< 0.002	< 0.002	0.013	< 0.002	0.013	0.004	< 0.002		< 0.002	AUC [1]: 68800 ng·h/mL; IC50 (V79-4): 0.21 µg/mL; half-life [9]: 6.94 h; IC50 (HepG2): 11.6 µg/mL; Cmax [14]: 6670 ng/mL; Tmax [17]: 1 h; MIC (Staphylococcus aureus [20]): < 0.002 µg/mL; MIC (Klebsiella): 0.781 µg/mL; MIC (Pseudomonas aeruginosa [22]): 3.12 µg/mL; MIC (Staphylococcus aureus [23]): < 0.002 µg/mL
CO/N=C1\CN(c2nc3c(cc2F)c(=O)c(C(=O)O)cn3C2CC2)CC1(C)CN.Cl (stereo not drawn)	0.049	0.391	0.004	0.781	0.391	< 0.002	0.195	0.025	0.004	0.195	0.391	0.013	0.007	0.098	0.007	0.195	0.098	0.004	0.007	0.004	MIC (Staphylococcus aureus [20]): < 0.002 µg/mL; MIC (Klebsiella): 1.56 µg/mL; MIC (Pseudomonas aeruginosa [22]): 6.25 µg/mL; MIC (Staphylococcus aureus [23]): 0.007 µg/mL
